ChEMBL document CHEMBL1649165, “Activity profile in vitro of micafungin against Spanish clinical isolates of common and emerging species of yeasts and molds” (2009)
*1 amine or outer side, *2 acyl side, *3 side chain or, on linkers, in order; H or OH if unused. Where a SMILES comes first, the peptide text is derived from it. Bridges are numbered along the chain shown (N, C = ends). [ ]: non-standard residue; d: D form. The star is where a group is joined. hTyr(3S-OH,4S-OH,3'-OSO3H) = N[C@H](C(=O)O)[C@H](O)[C@@H](O)c1ccc(O)c(OS(=O)(=O)O)c1; Orn(4R-OH,5R-OH) = O=C([C@H](C[C@@H](O)[C@@H](O)N[*:3])N[*:1])[*:2]; Pro(3S-OH,4S-Me) = C[C@H]1CN[C@H](C(=O)O)[C@H]1O; X1 = CCCCCOc1ccc(-c2cc(-c3ccc(C(=O)*)cc3)no2)cc1; Gln(3R-OH) = NC(=O)C[C@@H](O)[C@H](N)C(=O)O; Hyp = O=C(O)[C@@H]1C[C@@H](O)CN1

Columns and labels:
Type in all cases: functional
[1] = tested on: Pichia kudriavzevii; experiment: Antimicrobial activity against Candida krusei by broth microdilution method
How it was run: (§1)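 Clinical isolates from human patients, tested by broth microdilution using the AFST-EUCAST reference procedure for fermentative yeasts. The MIC was read per that reference method.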

[2] = tested on: [Candida] inconspicua; experiment: Antimicrobial activity against Candida inconspicua by broth microdilution method; conditions: Pichia inconspicua; how it was run: as §1
[3] = tested on: Trichosporon inkin; experiment: Antimicrobial activity against Trichosporon inkin by broth microdilution method
How it was run: (§2)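 Nonfermentative yeast clinical isolates (Rhodotorula, Trichosporon) tested by broth microdilution. The EUCAST yeast recommendations were followed strictly, with one minor modification to improve growth. MIC was read as the endpoint.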

[4] = tested on: Trichosporon asahii; experiment: Antimicrobial activity against Trichosporon asahii by broth microdilution method; how it was run: as §2
[5] = tested on: Rhodotorula mucilaginosa; experiment: Antimicrobial activity against Rhodotorula mucilaginosa by broth microdilution method; how it was run: as §2
[6] = tested on: Lomentospora prolificans; experiment: Antimicrobial activity against Scedosporium prolificans by broth microdilution method
How it was run: (§3)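 Filamentous fungus clinical isolates tested by the AFST-EUCAST reference broth microdilution method for moulds. For echinocandins, the endpoint was the minimum effective concentration: the lowest drug concentration giving aberrant hyphal growth, read with an inverted microscope.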

[7] = tested on: Aspergillus fumigatus; experiment: Antimicrobial activity against Aspergillus fumigatus by broth microdilution method
How it was run: (§4)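 Clinical mould isolates, tested by broth microdilution using the AFST-EUCAST reference method for filamentous fungi. For echinocandins, the endpoint was the minimum effective concentration: the lowest drug concentration giving aberrant hyphal growth, read with an inverted microscope.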

[8] = tested on: Aspergillus terreus; experiment: Antimicrobial activity against Aspergillus terreus by broth microdilution method; how it was run: as §4
[9] = tested on: Magnusiomyces capitatus; experiment: Antimicrobial activity against Dipodascus capitatus by broth microdilution method
[10] = tested on: Aspergillus ochraceus; experiment: Antimicrobial activity against Aspergillus ochraceus by broth microdilution method; how it was run: as §4
[11] = tested on: Cladophialophora bantiana; experiment: Antimicrobial activity against Cladophialophora bantiana by broth microdilution method; how it was run: as §4
[12] = tested on: Trichosporon ovoides; experiment: Antimicrobial activity against Trichosporon ovoides by broth microdilution method; how it was run: as §2
[13] = tested on: Rhizopus arrhizus; experiment: Antimicrobial activity against Rhizopus oryzae by broth microdilution method; how it was run: as §3
[14] = tested on: Fusarium solani; experiment: Antimicrobial activity against Fusarium solani by broth microdilution method; how it was run: as §3
[15] = tested on: Trichosporon jirovecii; experiment: Antimicrobial activity against Trichosporon jirovecii by broth microdilution method; conditions: Cutaneotrichosporon jirovecii; how it was run: as §2
[16] = tested on: Aspergillus versicolor; experiment: Antimicrobial activity against Aspergillus versicolor by broth microdilution method; how it was run: as §4
[17] = tested on: Aspergillus glaucus; experiment: Antimicrobial activity against Aspergillus glaucus by broth microdilution method; how it was run: as §4
[18] = tested on: Scedosporium apiospermum; experiment: Antimicrobial activity against Scedosporium apiospermum by broth microdilution method; how it was run: as §3
[19] = tested on: Phialemonium curvatum; experiment: Antimicrobial activity against Phialemonium curvatum by broth microdilution method; conditions: Thyridium curvatum; how it was run: as §3
[20] = tested on: Diutina rugosa; experiment: Antimicrobial activity against Candida rugosa by broth microdilution method; how it was run: as §1
[21] = tested on: Candida albicans; experiment: Antimicrobial activity against Candida albicans by broth microdilution method; how it was run: as §1
[22] = tested on: Paecilomyces variotii; experiment: Antimicrobial activity against Paecilomyces variotii by broth microdilution method; how it was run: as §3
[23] = tested on: Ustilago; experiment: Antimicrobial activity against Ustilago spp by broth microdilution method
[24] = tested on: Candida orthopsilosis; experiment: Antimicrobial activity against Candida orthopsilosis by broth microdilution method; conditions: Lodderomyces orthopsilosis; how it was run: as §1
[25] = tested on: Pichia norvegensis; experiment: Antimicrobial activity against Candida norvegensis by broth microdilution method; how it was run: as §1
[26] = tested on: Aspergillus nidulans; experiment: Antimicrobial activity against Aspergillus nidulans by broth microdilution method; how it was run: as §4
[27] = tested on: Trichosporon; experiment: Antimicrobial activity against Trichosporon spp. by broth microdilution method; how it was run: as §2
[28] = tested on: Fusarium equiseti; experiment: Antimicrobial activity against Fusarium equiseti by broth microdilution method; how it was run: as §4
[29] = tested on: Lecythophora hoffmannii; experiment: Antimicrobial activity against Lecythophora hoffmannii by broth microdilution method; conditions: Coniochaeta hoffmannii; how it was run: as §3
[30] = tested on: Wickerhamomyces anomalus; experiment: Antimicrobial activity against Candida pelliculosa by broth microdilution method; conditions: Hansenula anomala; how it was run: as §1
[31] = tested on: Nakaseomyces glabratus; experiment: Antimicrobial activity against Candida glabrata by broth microdilution method; how it was run: as §1
[32] = tested on: Scopulariopsis brevicaulis; experiment: Antimicrobial activity against Scopulariopsis brevicaulis by broth microdilution method; how it was run: as §3
[33] = tested on: Mucor; experiment: Antimicrobial activity against Mucor spp.by broth microdilution method; how it was run: as §3
[34] = tested on: Candida metapsilosis; experiment: Antimicrobial activity against Candida metapsilosis by broth microdilution method; conditions: Lodderomyces metapsilosis; how it was run: as §1
[35] = tested on: Geotrichum candidum; experiment: Antimicrobial activity against Galactomyces geotrichum by broth microdilution method
[36] = tested on: Cunninghamella bertholletiae; experiment: Antimicrobial activity against Cunninghamella bertholletiae by broth microdilution method; how it was run: as §4
[37] = tested on: Alternaria alternata; experiment: Antimicrobial activity against Alternaria alternata by broth microdilution method; how it was run: as §4
[38] = tested on: Coprinellus domesticus; experiment: Antimicrobial activity against Hormographiella verticillata by broth microdilution method; how it was run: as §3
[39] = tested on: Aspergillus flavus; experiment: Antimicrobial activity against Aspergillus flavus by broth microdilution method; how it was run: as §4
[40] = tested on: Rhodotorula glutinis; experiment: Antimicrobial activity against Rhodotorula glutinis by broth microdilution method; how it was run: as §2
[41] = tested on: Clavispora lusitaniae; experiment: Antimicrobial activity against Candida lusitaniae by broth microdilution method; how it was run: as §1

CCC(C)n1ncn(-c2ccc(N3CCN(c4ccc(OCC5COC(Cn6cncn6)(c6ccc(Cl)cc6Cl)O5)cc4)CC3)cc2)c1=O (centres undefined) [ITRACONAZOLE]
1 µg/mL: MIC90 [16] | MIC50 [18] | MIC90 [31]
> 8 µg/mL: MIC90 [2] | MIC90 [4] | MIC90 [5] | MIC50 [6] | MIC90 [6] | MIC90 [10] | MIC90 [11] | MIC90 [12] | MIC90 [13] | MIC50 [14] | MIC90 [14] | MIC90 [15] | MIC90 [17] | MIC90 [18] | MIC50 [19] | MIC90 [19] | MIC90 [20] | MIC90 [23] | MIC90 [24] | MIC90 [25] | MIC90 [27] | MIC50 [28] | MIC90 [28] | MIC90 [29] | MIC90 [30] | MIC50 [32] | MIC90 [32] | MIC50 [33] | MIC90 [33] | MIC90 [34] | MIC50 [36] | MIC90 [36] | MIC90 [37] | MIC50 [38] | MIC90 [38] | MIC90 [40]
0.06 µg/mL: MIC50 [22]
8 µg/mL: MIC50 [5]
0.25 µg/mL: MIC50 [1] | MIC90 [1] | MIC90 [3] | MIC50 [7] | MIC50 [8] | MIC50 [9] | MIC90 [22] | MIC50 [26] | MIC50 [31] | MIC50 [39]
0.5 µg/mL: MIC50 [4] | MIC90 [7] | MIC90 [8] | MIC90 [9] | MIC50 [10] | MIC50 [12] | MIC50 [15] | MIC50 [16] | MIC50 [17] | MIC50 [23] | MIC90 [26] | MIC50 [27] | MIC50 [35] | MIC50 [37] | MIC90 [39] | MIC50 [40]
0.12 µg/mL: MIC50 [2] | MIC50 [3] | MIC50 [11] | MIC50 [20] | MIC50 [24] | MIC50 [25] | MIC50 [29] | MIC50 [30] | MIC50 [34]
0.02 µg/mL: MIC50 [21] | MIC50 [41]
4 µg/mL: MIC50 [13]
0.03 µg/mL: MIC90 [21] | MIC90 [41]
2 µg/mL: MIC90 [35]

CCCCCOc1ccc(-c2cc(-c3ccc(C(=O)N[C@H]4C[C@@H](O)[C@@H](O)NC(=O)[C@@H]5[C@@H](O)[C@@H](C)CN5C(=O)[C@H]([C@H](O)CC(N)=O)NC(=O)[C@H]([C@H](O)[C@@H](O)c5ccc(O)c(OS(=O)(=O)O)c5)NC(=O)[C@@H]5C[C@@H](O)CN5C(=O)[C@H]([C@@H](C)O)NC4=O)cc3)no2)cc1 [MICAFUNGIN] (X1-[Orn(4R-OH,5R-OH)]T[Hyp][hTyr(3S-OH,4S-OH,3'-OSO3H)][Gln(3R-OH)][Pro(3S-OH,4S-Me)]; lactam 1-C)
8 µg/mL: MIC50 [6]
0.12 µg/mL: MIC90 [2] | MIC90 [20] | MIC90 [24] | MIC90 [25] | MIC90 [30] | MIC90 [34]
0.25 µg/mL: MIC90 [10] | MIC90 [17] | MIC50 [37]
0.06 µg/mL: MIC90 [1] | MIC50 [10] | MIC90 [11] | MIC90 [16] | MIC50 [17] | MIC90 [29]
0.03 µg/mL: MIC50 [1] | MIC50 [2] | MIC50 [7] | MIC90 [7] | MIC50 [8] | MIC90 [8] | MIC50 [11] | MIC50 [16] | MIC50 [18] | MIC50 [20] | MIC50 [21] | MIC90 [21] | MIC50 [22] | MIC90 [22] | MIC50 [24] | MIC50 [25] | MIC50 [26] | MIC50 [29] | MIC50 [30] | MIC50 [31] | MIC90 [31] | MIC50 [34] | MIC50 [41] | MIC90 [41]
> 16 µg/mL: MIC50 [3] | MIC90 [3] | MIC50 [4] | MIC90 [4] | MIC50 [5] | MIC90 [5] | MIC90 [6] | MIC50 [9] | MIC90 [9] | MIC50 [12] | MIC90 [12] | MIC50 [13] | MIC90 [13] | MIC50 [14] | MIC90 [14] | MIC50 [15] | MIC90 [15] | MIC90 [18] | MIC50 [19] | MIC90 [19] | MIC50 [23] | MIC90 [23] | MIC90 [26] | MIC50 [27] | MIC90 [27] | MIC50 [28] | MIC90 [28] | MIC50 [32] | MIC90 [32] | MIC50 [33] | MIC90 [33] | MIC50 [35] | MIC90 [35] | MIC50 [36] | MIC90 [36] | MIC90 [37] | MIC50 [38] | MIC90 [38] | MIC50 [39] | MIC90 [39] | MIC50 [40] | MIC90 [40]
